pIC50: −log10 of the molar value.
Experiments:
[1] = molecular target: T1, Fatty-acid amide hydrolase 1 (Rattus norvegicus, UniProt P97612); experiment: Inhibition of FAAH in rat brain homogenates using [3H]anandamide as substrate preincubated for 60 mins by liquid scintillation spectroscopy
T1 sequence (P97612 whole entry): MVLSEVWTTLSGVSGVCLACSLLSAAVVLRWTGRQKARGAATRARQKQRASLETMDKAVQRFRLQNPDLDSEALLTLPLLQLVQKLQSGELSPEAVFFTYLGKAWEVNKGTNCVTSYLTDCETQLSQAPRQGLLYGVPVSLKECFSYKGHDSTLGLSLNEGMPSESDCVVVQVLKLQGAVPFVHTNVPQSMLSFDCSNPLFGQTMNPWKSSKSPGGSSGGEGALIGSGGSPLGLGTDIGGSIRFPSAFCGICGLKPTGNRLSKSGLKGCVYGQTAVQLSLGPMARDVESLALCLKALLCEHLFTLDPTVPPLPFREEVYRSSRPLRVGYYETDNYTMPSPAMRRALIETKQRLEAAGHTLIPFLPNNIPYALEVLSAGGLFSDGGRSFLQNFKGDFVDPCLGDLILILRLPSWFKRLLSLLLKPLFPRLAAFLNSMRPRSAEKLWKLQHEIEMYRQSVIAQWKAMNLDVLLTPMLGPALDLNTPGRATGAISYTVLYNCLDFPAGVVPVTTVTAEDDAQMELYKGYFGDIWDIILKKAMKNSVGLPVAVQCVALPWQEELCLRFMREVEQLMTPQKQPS

[2] = Irreversible biodistribution in iv dosed rat brain parenchyma after 10 mins by gamma counting; assay type: ADME, organism-based; conditions: in vivo
How it was run: (§1)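 After tail-vein radiotracer, rats (n=4–6/group) killed at 2, 10 or 40 min. Whole brain rinsed in saline and homogenised in cold 80% acetonitrile/0.01% aq HCl. Centrifuged and extracted three times in total. Pooled supernatant (unbound) and pellet (bound) counted separately. […] Mean ± SD.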

[3] = system: Hypothalamus; experiment: Biodistribution in rat brain hypothalamus at < 1 nmol/kg, iv after 2 mins by gamma counting; assay type: ADME, organism-based; conditions: in vivo
How it was run: (§2)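 [18F]radiotracer, 3–4 MBq (0.2–1 nmol/kg), given by tail vein in 0.3 mL 10% ethanol/citrate buffer pH 6 to restrained conscious rats. Decapitation at set times. Regions excised, blotted, weighed. Gamma counting decay-corrected to injection against injected-dose standards. Reported as SUV (%ID/g […] body weight kg), mean ± SD, n=4/group. Blocked groups vs vehicle by Student's t test.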

[4] = Drug uptake in Sprague-Dawley rat amygdaloid nuclei at 0.7 to 0.8 nmol/kg, iv after 40 mins by autoradiography analysis in presence of FAAH inhibitor PF-04457845; assay type: ADME, organism-based; conditions: in vivo
How it was run: (§3)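 Male Sprague-Dawley rats (310–330 g) got 45–55 MBq radiotracer (0.7–0.8 nmol/kg) by tail vein. Pretreated 40 min earlier with vehicle (5% Tween80/saline) or PF-04457845 0.5 mg/kg ip. Killed 40 min post-injection. Brains frozen, cut into 20-μm coronal sections at −20°C, dried, exposed to film for 6 days.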

[5] = Irreversible biodistribution in iv dosed rat brain parenchyma after 2 mins by gamma counting; assay type: ADME, organism-based; conditions: in vivo; how it was run: as §1
[6] = Drug metabolism in rat brain after 10 mins; assay type: ADME, tissue-based; conditions: read-out: Drug metabolism
How it was run: (§4)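 Rats given radiotracer iv, killed at 10 min. Trunk blood taken into heparin, plasma separated and acidified with 10% v/v acetic acid. Plasma and brain homogenate extracts analysed directly by reverse-phase radio-HPLC for parent vs metabolites.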

[7] = system: Hippocampus; experiment: Drug uptake in Sprague-Dawley rat hippocampus at 0.7 to 0.8 nmol/kg, iv after 40 mins by autoradiography analysis; assay type: ADME, organism-based; conditions: in vivo; how it was run: as §3
[8] = Drug uptake in Sprague-Dawley rat thalamic nuclei at 0.7 to 0.8 nmol/kg, iv after 40 mins by autoradiography analysis in presence of FAAH inhibitor PF-04457845; assay type: ADME, organism-based; conditions: in vivo; how it was run: as §3
[9] = system: Plasma; experiment: Drug metabolism in rat plasma after 10 mins; assay type: ADME, cell-free; how it was run: as §4
[10] = system: Cortex; experiment: Biodistribution in rat brain cortex at < 1 nmol/kg, iv after 40 mins by gamma counting; assay type: ADME, organism-based; conditions: in vivo; how it was run: as §2
[11] = system: Cortex; experiment: Drug uptake in Sprague-Dawley rat cerebellar cortex at 0.7 to 0.8 nmol/kg, iv after 40 mins by autoradiography analysis; assay type: ADME, organism-based; conditions: in vivo; how it was run: as §3
[12] = system: Cortex; experiment: Drug uptake in Sprague-Dawley rat cortex at 0.7 to 0.8 nmol/kg, iv after 40 mins by autoradiography analysis in presence of FAAH inhibitor PF-04457845; assay type: ADME, organism-based; conditions: in vivo; how it was run: as §3
[13] = Drug uptake in Sprague-Dawley rat thalamic nuclei at 0.7 to 0.8 nmol/kg, iv after 40 mins by autoradiography analysis; assay type: ADME, organism-based; conditions: in vivo; how it was run: as §3
[14] = Irreversible biodistribution in iv dosed rat brain parenchyma after 2 to 40 mins by gamma counting in presence of FAAH inhibitor URB597; assay type: ADME, organism-based; conditions: in vivo; how it was run: as §1
[15] = system: Brain; experiment: Biodistribution in rat brain at < 1 nmol/kg, iv after 2 to 40 mins by gamma counting in presence of FAAH inhibitor PF-04457845; assay type: ADME, organism-based; conditions: in vivo; how it was run: as §2
[16] = Drug uptake in Sprague-Dawley rat amygdaloid nuclei at 0.7 to 0.8 nmol/kg, iv after 40 mins by autoradiography analysis; assay type: ADME, organism-based; conditions: in vivo; how it was run: as §3
[17] = Drug metabolism in human plasma after 30 mins; assay type: ADME, cell-free; conditions: read-out: Drug metabolism
How it was run: (§5)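 Radiotracer incubated in vitro in rat or human plasma for 30 min at ambient temperature. Decomposition assessed by radio-HPLC.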

[18] = system: Hippocampus; experiment: Drug uptake in Sprague-Dawley rat hippocampus at 0.7 to 0.8 nmol/kg, iv after 40 mins by autoradiography analysis in presence of FAAH inhibitor PF-04457845; assay type: ADME, organism-based; conditions: in vivo; how it was run: as §3
[19] = system: Cortex; experiment: Biodistribution in rat brain cortex at < 1 nmol/kg, iv after 2 mins by gamma counting; assay type: ADME, organism-based; conditions: in vivo; how it was run: as §2
[20] = Irreversible biodistribution in iv dosed rat brain parenchyma after 40 mins by gamma counting; assay type: ADME, organism-based; conditions: in vivo; how it was run: as §1
[21] = system: Cortex; experiment: Drug uptake in Sprague-Dawley rat cortex at 0.7 to 0.8 nmol/kg, iv after 40 mins by autoradiography analysis; assay type: ADME, organism-based; conditions: in vivo; how it was run: as §3
[22] = system: Brain; experiment: Biodistribution in rat brain at < 1 nmol/kg, iv after 2 to 40 mins by gamma counting in presence of FAAH inhibitor URB597; assay type: ADME, organism-based; conditions: in vivo; how it was run: as §2
[23] = Drug uptake in Sprague-Dawley rat cerebellar cortex at 0.7 to 0.8 nmol/kg, iv after 40 mins by autoradiography analysis in presence of FAAH inhibitor PF-04457845; assay type: ADME, organism-based; conditions: in vivo; how it was run: as §3
[24] = system: Hypothalamus; experiment: Biodistribution in rat brain hypothalamus at < 1 nmol/kg, iv after 40 mins by gamma counting; assay type: ADME, organism-based; conditions: in vivo; how it was run: as §2
[25] = system: Plasma; experiment: Drug metabolism in rat plasma after 30 mins; assay type: ADME, cell-free; conditions: 0.5 h; how it was run: as §5

O=C(NCCCCCF)Oc1cccc(C2=NCCO2)c1
pIC50 [1]: 9.09

O=C(NCCCCC[18F])Oc1cccc(C2=NCCO2)c1
Drug uptake [2]: 94% | SUV [3]: 1.74 | Drug uptake [4]: Not Active | Drug uptake [5]: 91% | metabolised at 10 min [6]: 50% | Drug uptake [7]: Active | Drug uptake [8]: Not Active | Drug metabolism [9]: > 95% | SUV [10]: 4.55 | Drug uptake [11]: Active | Drug uptake [12]: Not Active | Drug uptake [13]: Active | Drug uptake [14]: 24% | Drug uptake [15]: Not Active | Drug uptake [16]: Active | metabolised at 0.5 h [17]: < 5% | Drug uptake [18]: Not Active | SUV [19]: 3.9 | Drug uptake [20]: 90% | Drug uptake [21]: Active | Drug uptake [22]: Not Active | Drug uptake [23]: Not Active | SUV [24]: 1.59 | Drug metabolism [25]: > 50%

Reference: ChEMBL document CHEMBL2396616, “Development and characterization of a promising fluorine-18 labelled radiopharmaceutical for in vivo imaging of fatty acid amide hydrolase” (Bioorg Med Chem, 2013)
